# Screens: PubChem BioAssay, several laboratories
# Sampled rows, rich in hits. Any-hit rate of the full collection: about 4.1%.
# MEKK3 PB1 HTS: modulators of MEKK3-MEK5 PB1 binding, primary screen, biochemical, wildtype MEKK3, multiplex bead flow cytometry, Alexa488-MEK5. Mitogen-activated protein kinase kinase kinase 3 (Homo sapiens), Q99759. bead-based flow cytometry, Alexa488-MEK5 binding to MEKK3; actives lie on both sides; 0 = blocked by unlabeled MEK5, 100 = vehicle. binding response (% of control), % at 10 µM. actives 1.4% (n = 290,000). AID 1529, 2009;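 active = binding response more than 3 SD above or below the average of its plate-row segment, actives on both sides; inconclusive = wells at one plate position flagged as instrument error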;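 also: Alexa488 bead fluorescence after subtracting the streptavidin-only scavenger bead signal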
# Target sequence (Q99759 whole entry, looked up): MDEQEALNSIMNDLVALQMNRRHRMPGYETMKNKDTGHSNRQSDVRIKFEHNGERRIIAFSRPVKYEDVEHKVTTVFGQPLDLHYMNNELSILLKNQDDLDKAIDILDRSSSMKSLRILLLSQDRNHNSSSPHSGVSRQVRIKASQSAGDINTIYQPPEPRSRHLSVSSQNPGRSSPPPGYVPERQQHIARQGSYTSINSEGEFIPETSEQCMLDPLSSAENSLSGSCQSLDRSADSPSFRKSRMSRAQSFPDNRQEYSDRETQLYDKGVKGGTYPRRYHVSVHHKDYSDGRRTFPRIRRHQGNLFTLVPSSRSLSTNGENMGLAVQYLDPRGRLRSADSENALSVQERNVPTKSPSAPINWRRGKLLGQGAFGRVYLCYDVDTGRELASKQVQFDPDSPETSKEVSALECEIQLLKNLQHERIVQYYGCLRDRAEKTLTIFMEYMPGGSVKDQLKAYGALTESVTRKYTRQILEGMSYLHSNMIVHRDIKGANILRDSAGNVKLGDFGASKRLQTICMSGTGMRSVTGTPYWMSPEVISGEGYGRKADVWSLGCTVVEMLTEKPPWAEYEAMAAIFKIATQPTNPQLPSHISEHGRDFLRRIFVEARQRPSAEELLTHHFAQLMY
# MEKK2wt PB1 HTS: modulators of MEK5 binding to wildtype MEKK2, primary screen, biochemical, multiplex bead flow cytometry, Alexa488-MEK5; actives 1.1% (n = 290,000); binding response (% of control), % at 10 µM; Alexa488-MEK5 binding to MEKK2 WT; actives lie on both sides; Mitogen-activated protein kinase kinase kinase 2 (Homo sapiens), Q9Y2U5; in the data active = binding response below about 67% or above about 130%; inconclusive = no clear call, values can overlap the other calls; inactive = in between
# HCV NS3 hel inh: inhibitors of HCV NS3 helicase, primary screen, biochemical, Cy5 molecular beacon fluorescence; Hepatitis C virus NS3 helicase; NS3 helicase DNA unwinding; inhibition, % at 10.9 µM; actives 0.56% (n = 290,000);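 active = inhibition above the mean of all tested compounds plus 3 SD, set per campaign, cut at about 35% in these data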
#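 Test system: hepatitis C virus NS3 helicase domain fragment enzyme. Also added: annealed dual-labelled DNA beacon duplex, ATP-started. Timing: 60 min unwinding reaction at 25 °C after ATP addition. Technique: Cy5 fluorescence. Measure: % inhibition of unwinding.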
# MEKK2 mut-MEK5: MEK5 binding signal on mutant MEKK2 PB1, primary screen, biochemical, multiplex bead flow cytometry, Alexa488-MEK5. Alexa488-MEK5 binding to MEKK2 mutant. percent response, % at 10 µM. actives 0.35% (n = 290,000); in the data active = percent response above about 24%, passing the limit was not always enough
# FID counter: compounds displacing fluorescent DNA intercalator, primary screen, artefact control for HCV NS3 helicase inhibitor project, biochemical, FID fluorescence | actives 0.17% (n = 290,000) | AID 1845, 2009 | inhibition, % at 7.9 µM | DNA fluorescent intercalator displacement; in the data active = inhibition above about 37%;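 also: higher means more ethidium bromide displaced from hairpin DNA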
# T cruzi repl: inhibitors of intracellular T. cruzi growth, primary screen, luminescence, NIH3T3 host cells | T. cruzi beta-gal in NIH3T3, 90 h | inhibition, % (no concentration beside the values) | actives 1.4% (n = 300,000) | AID 1885, 2009;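 active = mean inhibition across valid replicates above about 55%, limit read from the data; inconclusive = mean below that limit but half or more replicates reach it; inactive = mean below it, under half of replicates reach it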;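 also: signal also drops with host cell toxicity which is not excluded here; higher percent means less beta-gal luminescence so fewer parasites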
#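 compound dosing = single 50 nL compound addition per well in DMSO | material = NIH/3T3 host cells with β-galactosidase reporter T. cruzi | input = 5,000 host fibroblasts per well | timing = ≥90 h infection period, 3 h prior cell attachment | read-out basis = percent inhibition of parasite-derived β-gal signal | detection = GalScreen β-gal luminescence, detergent lysis, 60 min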
# Hits are given with their value; i = inactive; ? = inconclusive; nt = no result shown.
SMILES,MEKK3 PB1 HTS,MEKK2wt PB1 HTS,HCV NS3 hel inh,MEKK2 mut-MEK5,FID counter,T cruzi repl
COc1ccccc1NC(=O)c1ccc(NC(=O)COC(=O)C(C)C)cc1,i,i,i,i,i,i
Cc1cccc2cc(CN(CCCN(C)C)C(=S)NCCc3ccccc3)c(=O)[nH]c12,i,i,i,i,i,62
Cc1ccc(C(=O)COC(=O)c2cccc(NC(=O)c3ccc([N+](=O)[O-])cc3[N+](=O)[O-])c2)cc1,i,i,i,i,i,71
Cc1ccc(CC2CC(=O)N(c3cc(Cl)ccn3)C2=O)cc1 (configuration not stated),i,i,i,i,i,i
CCN(CC)S(=O)(=O)c1cc(NC(=O)c2n[nH]c(=O)c3ccccc23)ccc1C,i,-3.0,i,i,i,i
O=C(NC1CCCCC1)N1CCNCC1,i,i,i,i,i,i
CC(CCc1ccccc1)N1CCN(Cc2ccccc2)CC1 (configuration not stated),i,i,i,i,i,58
CCCCNC(=O)C1CC(=O)N(CCc2ccc(C)cc2)C1 (configuration not stated),i,i,i,i,i,i
C/C(=N\NC(=O)c1cccc2ccccc12)c1ccccn1,i,i,i,i,i,64
Cc1ccccc1NC1=C/C(=N\S(=O)(=O)c2cccs2)c2ccccc2C1=O,i,i,i,i,i,57
C#CCOCCOCCOCCNc1nc(N2CCN(C(=O)C([C@@H](C)CC)n3cc(C(N)CO)nn3)CC2)nc(N2CCN(C(=O)[C@H](CCC(=O)O)n3cc(C(N)[C@H](C)CC)nn3)CC2)n1 (some centres not stated),i,i,nt,i,nt,i
CC(C(=O)N(C)Cc1ccccc1)N1CCN(C/C=C/c2ccccc2)CC1 (configuration not stated),i,i,i,i,i,60
c1ccc(-c2nc(N3CCCCCC3)c3ccccc3n2)nc1,i,i,i,i,i,63
Cc1ccc(-n2ncc(C#N)c2/N=C/N2CCN(C)CC2)cc1,i,i,i,i,i,i
O=C(Nc1nc2ccc(S(=O)(=O)N3CCCC3)cc2s1)c1ccccn1,i,i,i,i,i,63.8
COc1ccc(NC(=O)Nc2c(SC)nsc2SC)cc1,i,i,i,i,i,i
COCc1cc(CN2CCCC(C(=O)c3cccc(C(F)(F)F)c3)C2)ccc1OC (configuration not stated),i,i,i,i,i,66
CCCCN(CC)CCNC(=O)c1cn(-c2ccc(Cl)cc2)c(=O)c2ccccc12,i,i,i,i,i,68
O=C(N/N=C/c1ccc([N+](=O)[O-])o1)c1cn(-c2ccccc2)nc1-c1ccc(Cl)cc1,i,i,i,i,i,64
COC(=O)C1=C(N)N(c2ccccc2C(F)(F)F)C2=C(C(=O)CCC2)C1c1ccc2c(c1)OCO2 (configuration not stated),i,i,i,i,i,56
CCN(CC)C(=O)COc1coc(CN2CCN(c3ccccc3F)CC2)cc1=O,i,i,i,i,i,i
O=C(CCC1N=C2c3ccccc3N=C(SCC(=O)NCc3ccco3)N2C1=O)NCc1ccco1 (configuration not stated),i,i,i,i,i,i
CSc1nc(N)c(NC(=O)c2ccc(Br)o2)c(=O)[nH]1,i,i,i,i,i,i
O=S(=O)(Nc1ccc(-c2csc(-c3ccccc3)n2)cc1)c1ccc(F)cc1,i,i,i,i,i,68
OC(CNCC(c1ccc(Cl)cc1Cl)c1c[nH]c2ccccc12)c1ccccc1 (configuration not stated),i,i,i,i,i,82
COc1ccc(OC)c(S(=O)(=O)N2CCC(C(=O)N(C)Cc3ccccc3)CC2)c1,i,i,i,i,i,i
Cc1[nH]n(C(N)=S)c(=O)c1N=Nc1cccc(C(F)(F)F)c1,i,i,i,i,i,i
